This is an account of results in PubChem BioAssay AID624016 (Broad Institute, 2012).

Each structure is given as a SMILES string. The source made the active and inactive calls.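 Rule for the calls: active = fitted curve reaching 35% inhibition at both 405 and 600 nm absorbance, in duplicate, within twice the top valid dose; inactive = the rest, including signal rising instead of falling.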

The first assay concerns P. aeruginosa + EDDHA, pyoverdine absorbance 405 nm, 24-30 h. Put plainly: P. aeruginosa growth delay under iron chelation, dose response, absorbance 405 nm, dry powder, set 4 (AID 624016).
Details: not given
Put shortly: (§1)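 System: P. aeruginosa ATCC 15692 cells; quantity: final OD600 0.0000005; buffer or medium: succinate M9, pH 7.0, 2 µM EDDHA; compound dosing: 3-fold dilution series, 10 mM stock; schedule: compound exposure of bacteria for 24-30 h at 37 °C; signal: absorbance 405 nm, pyoverdine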
As to `N#CC(c1ccc(Cl)cc1)c1ncccc1Cl` (configuration not stated), the AC35 was 10.7 µM.

Consider `N#CC(c1cccc(C(F)(F)F)n1)c1ccc(Cl)cc1F` (configuration not stated), for which the AC35 was 15 µM. Same read-out and setting: the result for `N#CC(c1ccc(F)cc1)c1cccc(C(F)(F)F)n1` (configuration not stated) reads 28.9 µM; that for `N#CC(c1ccc(Cl)cc1)c1cccc(C(F)(F)F)n1` (configuration not stated), 8.64 µM; that for `N#CC(c1ccc(C(F)(F)F)cc1)c1cccc(C(F)(F)F)n1` (configuration not stated), > 50 µM (inactive).

Take `N#CC(c1cccc(Cl)n1)c1ccc(Cl)cc1F` (configuration not stated): the AC35 is 22.3 µM.

System in the next assay: not listed separately
Described as above. The conditions noted are these: P. aeruginosa + EDDHA, pyoverdine absorbance 405 nm, 24-30 h; at 16 µM (top of the series). In a few lines:
as §1
For `Cc1ccc(C(C#N)c2ccccc2OC(F)(F)F)nc1C#N` (configuration not stated), the activity change, negative = inhibition was -24.9% (inactive).

The same assay, now with this note: P. aeruginosa + EDDHA, pyoverdine absorbance 405 nm, 24-30 h; at 50 µM (top of the series).
On to `N#CC(c1cccc(C(F)(F)F)n1)c1ccccc1OC(F)(F)F` (configuration not stated), for which the activity change, negative = inhibition is -7.92% (inactive).

As to `CCCCC(C#N)c1ccc(C(F)(F)F)cc1` (configuration not stated), the activity change, negative = inhibition is -3.25% (inactive). Same read-out and setting: the value for `CCCCC(C#N)c1ccccc1OC(F)(F)F` (configuration not stated) was -2.91% (inactive); that for `N#CC(c1ccc(Cl)cc1)c1ccc(C(F)(F)F)cn1` (configuration not stated) was 3.24% (inactive); that for `N#CC(c1ccc(C(F)(F)F)cc1)c1ccc(C(F)(F)F)c(Cl)n1` (configuration not stated) was 2.24% (inactive).

As for `CCCCC(C#N)c1ccc(Cl)cc1F` (configuration not stated), the activity change, negative = inhibition is 5.25% (inactive). On the same count and under the same terms, the value for `CCCCC(C#N)c1ccc(F)cc1` (configuration not stated) was -0.303% (inactive); that for `CC(C)CC(C#N)c1ccc(Cl)cc1` (configuration not stated) was -16.3% (inactive). Turning to `CCCC(C#N)c1ccc(Cl)cc1` (configuration not stated), the activity change, negative = inhibition was -8.71% (inactive). Same read-out and setting: the result for `CCCCC(C#N)c1ccc(Cl)cc1` (configuration not stated) reads -0.817% (inactive); that for `N#CC(c1ccc(Cl)cc1Cl)c1ncccc1Cl` (configuration not stated), 1.29% (inactive). Turning to `N#CC(c1ccc(C(F)(F)F)c(Cl)n1)c1ccccc1OC(F)(F)F` (configuration not stated), the activity change, negative = inhibition is -6.71% (inactive). The same measure, in the same setting: the result for `N#CC(c1ccc(Cl)cc1)c1ccc(C(F)(F)F)c(Cl)n1` (configuration not stated) reads 20.6% (inactive). Consider `CCCCC(C#N)c1ccc(Cl)cc1Cl` (configuration not stated), for which the activity change, negative = inhibition was -5.19% (inactive). Consider `N#CC(c1ccc(C(F)(F)F)c(Cl)n1)c1ccc(Cl)cc1Cl` (configuration not stated), for which the activity change, negative = inhibition was 15.9% (inactive). As for `N#CC(c1ccc(F)cc1)c1ccc(C(F)(F)F)c(Cl)n1` (configuration not stated), the activity change, negative = inhibition is -4.12% (inactive). Same read-out and setting: the result for `N#CC(c1ccc(C(F)(F)F)cc1)c1cccc(Cl)n1` (configuration not stated) reads -4.32% (inactive); that for `N#Cc1ccc(C(C#N)c2ccc(Cl)cc2Cl)nc1` (configuration not stated), -0.009% (inactive). Same read-out and setting: the result for `N#Cc1cccc(C(C#N)c2ccc(Cl)cc2F)n1` (configuration not stated) reads -15.5% (inactive).

For the molecule `CC(C#N)(c1ccc(Cl)cc1)c1ccc(C(F)(F)F)cn1` (configuration not stated), the activity change, negative = inhibition is -4.71% (inactive).
